In ChEMBL document CHEMBL1128228, “2,3-Dihydro-1-benzofuran-5-ols as analogues of alpha-tocopherol that inhibit in vitro and ex vivo lipid autoxidation and protect mice against central nervous system trauma” (J Med Chem, 1995):
Activity calls are given as the source filed them. The calls are words filed in the database; no cut-off is given here.

Legend:
Mus musculus [1] = species: Mus musculus; assay: Percentage number of paraparetic mice 1 hr after concussive head injury; assay type: functional
Summary of the method: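 Mice were dosed 12 mg/kg sc 30 min before concussive head injury, a blow of measured severity. At 1 h a blinded string test counted mice unable to raise their hind limbs onto a horizontal string as paraparetic. Groups had 20–25 mice and were compared with saline by χ-square.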

[2] = Superoxyl radical (O2) scavenging reaction rate constant in competition with nitro-blue tetrazolium of superoxyl radicals formed by xanthine oxidase in the presence of xanthine; assay type: functional
Rattus norvegicus [3] = species: Rattus norvegicus; assay: In vitro inhibition of lipid autoxidation (TBARS formation) of rat brain homogenate; assay type: functional
Summary of the method: (§1)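 Rat brain homogenate was incubated at 37 °C for 30 min, and TBARS formation was measured. The value is the concentration giving 50% inhibition, as mean ± SD with the number of experiments given.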

Mus musculus [4] = assay: Mouse brain drug concentration after 1 hr of 20 umol/kg subcutaneous administration; assay type: functional, organism-based
Summary of the method: (§2)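 Mouse brain homogenates taken 1 h after 20 μmol/kg sc were diluted in methanol containing 2% ascorbic acid and centrifuged. Supernatant was run on a C8 column with isocratic 0.1 M phosphate/50–75% methanol. Detection was electrochemical at 0.6 V. Results are nmol/g, mean ± SD, five mice per group.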

Mus musculus [5] = assay: Ex vivo inhibition of mouse brain lipid autoxidation after 1 hr by 20 umol/kg subcutaneous administration; assay type: functional; details: sc
Summary of the method: (§3)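 Male CD1 mice (30 g, five per group) were given 20 μmol/kg sc or saline and killed 1 h later. Brains were frozen in liquid N2, stored at -80 °C, then homogenized 1/19 w/v in ice-cold water. Homogenate (10 mg tissue) was incubated in 20 mM KH2PO4 pH 7.3 with 0.14 M KCl (final) at 37 °C for 30 min. Unincubated samples gave basal TBARS.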

Mus musculus [6] = assay: […] fter 1 hr by 20 umol/kg subcutaneous administration; assay type: functional, organism-based; summary of the method: as §2
Rattus norvegicus [7] = species: Rattus norvegicus; assay: In vitro lipid autoxidation (TBARS formation) in rat brain homogenate; no inhibition; assay type: functional; summary of the method: as §1
[8] = O2 scavenging reaction rate constant for competition with nitro-blue tetrazolium of superoxyl radicals formed by xanthine oxidase in the presence of xanthine;No reaction; assay type: functional
Mus musculus [9] = assay: Ex vivo inhibition of mouse brain lipid autoxidation after 1 hr by 1 umol/kg subcutaneous administration; assay type: functional; details: sc
Mus musculus [10] = assay: Ex vivo inhibition of mouse brain lipid autoxidation after 1 hr by 20 umol/kg subcutaneous administration; no inhibition; assay type: functional, organism-based; summary of the method: as §3

SMILES: Cc1c(C)c2c(c(C)c1O)CCC(C)(CC[N+](C)(C)C)O2.Cc1ccc(S(=O)(=O)[O-])cc1 (stereo not drawn)
- Paraparetic mice (Mus musculus [1]): 40%
- Rate constant [2]: 24000 M⁻¹ s⁻¹
- IC50 (Rattus norvegicus [3]; Rattus norvegicus, Brain): 2000 nM

SMILES: Cc1c(C)c2c(c(C)c1O)C(CN1CCN(c3ncccn3)CC1)C(C)(C)O2 (stereo not drawn)
- Concentration (Mus musculus [4]): 0.8 nM/g
- inhibition in vivo at 20 µmol/kg (Mus musculus [5]): 29%
- IC50 (Rattus norvegicus [3]; Rattus norvegicus, Brain): 400 nM

SMILES: Cc1c(C)c2c(c(C)c1O)C(CO)C(C)(C)O2 (stereo not drawn)
- Rate constant [2]: 140000 M⁻¹ s⁻¹
- IC50 (Rattus norvegicus [3]; Rattus norvegicus, Brain): 2600 nM

SMILES: Cc1c(C)c2c(c(C)c1O)C(CN1CCN(Cc3ccccc3)CC1)C(C)(C)O2 (stereo not drawn)
- Concentration (Mus musculus [4]): 1.6 nM/g
- Rate constant [2]: 20000 M⁻¹ s⁻¹
- inhibition in vivo at 20 µmol/kg (Mus musculus [5]): 24%
- IC50 (Rattus norvegicus [3]; Rattus norvegicus, Brain): 300 nM

SMILES: CC(=O)OCCN1CCN(CC2c3c(C)c(OC(C)=O)c(C)c(C)c3OC2(C)C)CC1 (stereo not drawn)
- Concentration (Mus musculus [6]): 5.7 nM/g
- inhibition in vivo at 20 µmol/kg (Mus musculus [5]): 35%
- IC50 (Rattus norvegicus [7]): Not Active
- Rate constant [8]: inactive

SMILES: CC(=O)Oc1c(C)c(C)c2c(c1C)C(CN1CCN(C)CC1)C(C)(C)O2 (stereo not drawn)
- Concentration (Mus musculus [6]): 7.2 nM/g
- inhibition in vivo at 20 µmol/kg (Mus musculus [5]): 57%
- IC50 (Rattus norvegicus [7]): Not Active

SMILES: Cc1c(C)c2c(c(C)c1O)C(CN1CCN(CCO)CC1)C(C)(C)O2 (stereo not drawn)
- Concentration (Mus musculus [4]): 6.5 nM/g
- Paraparetic mice (Mus musculus [1]): 40%
- Rate constant [2]: 90000 M⁻¹ s⁻¹
- inhibition in vivo at 20 µmol/kg (Mus musculus [5]): 57%
- IC50 (Rattus norvegicus [3]; Rattus norvegicus, Brain): 500 nM

SMILES: Cc1c(C)c2c(c(C)c1O)C(C(=O)OCCN1CCN(C)CC1)C(C)(C)O2 (stereo not drawn)
- inhibition in vivo at 20 µmol/kg (Mus musculus [5]): 10%
- IC50 (Rattus norvegicus [3]; Rattus norvegicus, Brain): 3900 nM

SMILES: Cc1c(C)c2c(c(C)c1O)C(C(=O)N1CCN(C)CC1)C(C)(C)O2 (stereo not drawn)
- Rate constant [2]: 83000 M⁻¹ s⁻¹
- IC50 (Rattus norvegicus [3]; Rattus norvegicus, Brain): 12000 nM

SMILES: Cc1c(C)c2c(c(C)c1O)C(C(=O)O)C(C)(C)O2 (stereo not drawn)
- Rate constant [2]: 67000 M⁻¹ s⁻¹
- IC50 (Rattus norvegicus [3]; Rattus norvegicus, Brain): 27000 nM

SMILES: COC(=O)C1c2c(C)c(O)c(C)c(C)c2OC1(C)C (stereo not drawn)
- IC50 (Rattus norvegicus [3]; Rattus norvegicus, Brain): 3200 nM

SMILES: Cc1c(C)c2c(c(C)c1O)C(CN1CCCCC1)C(C)(C)O2 (stereo not drawn)
- Rate constant [2]: 90000 M⁻¹ s⁻¹
- inhibition in vivo at 1 µmol/kg (Mus musculus [9]): 50%
- IC50 (Rattus norvegicus [3]; Rattus norvegicus, Brain): 400 nM

SMILES: Cc1c(C)c2c(c(C)c1O)CCC(C)(CCN(C)C)O2 (stereo not drawn)
- Rate constant [2]: 27000 M⁻¹ s⁻¹
- inhibition in vivo at 20 µmol/kg (Mus musculus [5]): 16%
- IC50 (Rattus norvegicus [3]; Rattus norvegicus, Brain): 700 nM

SMILES: Cc1c(C)c2c(c(C)c1O)CC[C@@](C)(CCC[C@H](C)CCC[C@H](C)CCCC(C)C)O2 [ALPHA-TOCOPHEROL]
- IC50 (Rattus norvegicus [3]; Rattus norvegicus, Brain): 14000 nM

SMILES: Cc1c(C)c2c(c(C)c1O)C(CN(C)C)C(C)(C)O2 (stereo not drawn)
- Rate constant [2]: 150000 M⁻¹ s⁻¹
- inhibition (Mus musculus [10]): inactive
- IC50 (Rattus norvegicus [3]; Rattus norvegicus, Brain): 700 nM

SMILES: Cc1c(C)c2c(c(C)c1O)C(C(=O)N1CCN(CCO)CC1)C(C)(C)O2 (stereo not drawn)
- Rate constant [2]: 43000 M⁻¹ s⁻¹
- IC50 (Rattus norvegicus [3]; Rattus norvegicus, Brain): 19000 nM

SMILES: Cc1c(C)c2c(c(C)c1O)C(CN1CCN(C)CC1)C(C)(C)O2 (stereo not drawn)
- Concentration (Mus musculus [4]): 7.5 nM/g
- Paraparetic mice (Mus musculus [1]): 30%
- inhibition in vivo at 20 µmol/kg (Mus musculus [5]): 63%
- IC50 (Rattus norvegicus [3]): 400 nM
- IC50 (Rattus norvegicus [3]; Rattus norvegicus, Brain): 450 nM

SMILES: Cc1c(C)c2c(c(C)c1O)C(CNC(C)C)C(C)(C)O2 (stereo not drawn)
- Rate constant [2]: 330000 M⁻¹ s⁻¹
- inhibition in vivo at 1 µmol/kg (Mus musculus [9]): 37%
- IC50 (Rattus norvegicus [3]; Rattus norvegicus, Brain): 1400 nM

SMILES: Cc1c(C)c2c(c(C)c1O)C(CN1CCN(CCOCCO)CC1)C(C)(C)O2 (stereo not drawn)
- Concentration (Mus musculus [4]): 1.2 nM/g
- Paraparetic mice (Mus musculus [1]): 60%
- Rate constant [2]: 85000 M⁻¹ s⁻¹
- inhibition (Mus musculus [10]): inactive
- IC50 (Rattus norvegicus [3]; Rattus norvegicus, Brain): 1200 nM

SMILES: Cc1c(C)c2c(c(C)c1O)C(C[N+](C)(C)C)C(C)(C)O2 (stereo not drawn)
- Rate constant [2]: 49000 M⁻¹ s⁻¹
- IC50 (Rattus norvegicus [3]; Rattus norvegicus, Brain): 3600 nM
